Experimental data as given in ChEMBL document CHEMBL1129465, “Polyamine analogue regulation of NMDA MK-801 binding: a structure-activity study” (J Med Chem, 1996).

Tests used:
Type in all cases: ADME
[1] = Acid base constant value for N1 atom; conditions: read-out: pKa1
Procedure, shortened: (§1)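 Potentiometric titration: the polyamine hydrochloride salt was first converted to the free amine by adding base, then titrated in 0.1 N KCl. Each nitrogen's pKa was estimated by a nonlinear least-squares computer fit of the titration curve. Fractions of the protonated species were then simulated from the measured pKa values.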

[2] = Acid base constant value for N2 atom; conditions: read-out: pKa2; procedure, shortened: as §1
[3] = Acid base constant value for N4 atom; conditions: read-out: pKa4; procedure, shortened: as §1
[4] = Acid base constant value for N3 atom; conditions: read-out: pKa3; procedure, shortened: as §1

| Structure (SMILES) | pKa [1] | pKa [2] | pKa [3] | pKa [4] |
| --- | --- | --- | --- | --- |
| C(CCNC1CCNCC1)CNC1CCNCC1 | 11.4 | 10.7 | 7.6 | 9.02 |
| C(CNC1CCNCC1)CNC1CCNCC1 | 11.2 | 10.7 | 7.14 | 8.88 |
| C(CCNCCC1CCNCC1)CNCCC1CCNCC1 | 10.9 | 10.8 | 9.1 | 10 |
| c1cc(NCCCNc2ccncc2)ccn1 | 9.55 | 9.14 | < 2 | < 2 |
| NCCCCNCCCCNCCCCN | 11.2 | 10.4 | 8.72 | 9.57 |
| CCNCCCNCCCNCCCNCC [BIS(ETHYL)NORSPERMINE] | 10.8 | 9.91 | 7.68 | 8.51 |
| CCNCCCNCCCCNCCCNCC [BIS(ETHYL)SPERMINE] | 11.2 | 10.8 | 8.25 | 9.42 |
| CCNCCCCNCCCCNCCCCNCC [DIETHYLHOMOSPERMINE] | 11.1 | 10.8 | 8.91 | 9.73 |
| NCCCNCCCNCCCN [THERMINE] | 10.6 | 9.8 | 7.51 | 8.35 |
